Screening results as filed in PubChem.
EP2 antag: inhibitors of human EP2 prostaglandin E2 receptor | inhibition, % at 25 µM | C6 glioma cells expressing human EP2, cAMP TR-FRET; cells stimulated with saturating PGE2 | hit rate 0.52% among 260,000;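 active = percent inhibition above 40 after rounding to a whole number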;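 also: rat C6 glioma host cells with rolipram phosphodiesterase inhibitor present; the protocol text gives 20 µM as final concentration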
Target sequence (P43116 whole entry, looked up): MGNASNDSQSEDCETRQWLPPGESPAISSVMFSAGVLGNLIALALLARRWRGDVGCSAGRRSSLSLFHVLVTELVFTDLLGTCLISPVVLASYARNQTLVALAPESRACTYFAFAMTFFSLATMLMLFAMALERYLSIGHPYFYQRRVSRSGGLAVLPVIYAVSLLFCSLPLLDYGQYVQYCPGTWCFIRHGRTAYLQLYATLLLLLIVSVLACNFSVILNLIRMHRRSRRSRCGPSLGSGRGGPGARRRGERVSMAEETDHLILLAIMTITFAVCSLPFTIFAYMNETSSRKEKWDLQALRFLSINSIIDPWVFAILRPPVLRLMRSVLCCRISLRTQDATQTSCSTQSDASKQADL
Thrombin inh: inhibitors of human thrombin. P00734. alpha-thrombin, Boc-VPR-AMC fluorogenic substrate cleavage. inhibition, % at 5 µM. hit rate 0.26% among 220,000. AID 1046;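 active = inhibition at or above 40%; inactive = inhibition below 40%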;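 also: 0% = enzyme with no compound and 100% = wells without enzyme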
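System: human alpha-thrombin protein; Compound dosing: one concentration per compound, 5 µM, with 0.2% DMSO; Timing: reaction at room temperature; Technique: AMC fluorescence, 355/460 nm; Controls: enzyme without compound as high, wells lacking enzyme as low.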
EP2 mod: modulators of human EP2 prostaglandin E2 receptor; EP2-expressing cells, cAMP HTRF FRET, PGE2 co-stimulation; induction, % at 25 µM; hit rate 0.83% among 260,000; AID 940;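 active = compounds whose cAMP rise, as percent of the full-agonist control response, exceeds 60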;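 also: rat C6 glioma line stably carrying human EP2 under a CMV promoter; the protocol text gives 20 µM as final concentration; 100% = response of wells given 1 µM PGE2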
FXIIa inh: factor XIIa (human) inhibition. P00748. purified FXIIa, Boc-QGR-AMC fluorogenic substrate, 2 h. inhibition, % at 5 µM. hit rate 0.3% among 220,000; in the data active = inhibition above about 40%;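 also: 0% = enzyme with no compound and 100% = blank without enzyme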
FXIa inh: blocks human coagulation factor XIa protease activity | purified FXIa, Boc-Glu-Ala-Arg-AMC fluorogenic substrate | AID 798 | hit rate 0.14% among 220,000 | inhibition, % at 5 µM;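 active = inhibition of at least 40%; inactive = inhibition below 40%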;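 also: fluorescence of freed AMC excited at 355 nm; 0% = enzyme without compound and 100% = no enzyme blank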
KLK5 inh: blocks human kallikrein 5 protease activity | Q9Y337 | hit rate 0.59% among 210,000 | inhibition, % at 5 µM | recombinant hK5, fluorogenic AMC substrate cleavage;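 active = inhibition of 40% or more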;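 also: 0% = enzyme controls without compound and 100% = no-enzyme blanks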
Target sequence (Q9Y337 67-293 limits assumed): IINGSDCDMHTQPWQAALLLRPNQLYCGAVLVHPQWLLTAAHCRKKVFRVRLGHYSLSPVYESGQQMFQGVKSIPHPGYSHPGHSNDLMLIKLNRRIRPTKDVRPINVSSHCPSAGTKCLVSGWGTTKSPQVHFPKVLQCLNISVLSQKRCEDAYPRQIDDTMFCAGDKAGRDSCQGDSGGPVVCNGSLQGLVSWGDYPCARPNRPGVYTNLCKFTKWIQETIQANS
* = called active by the depositor. The list is not random: actives were taken first. Their share in the collection is about 2.1%.

`Cc1cc2cc3c(cc2nc1SCC(N)=O)OCCO3` gave EP2 antag 8.8 and EP2 mod -54.1.
CN(C(=O)COC(=O)CNC(=O)c1ccccc1Cl)c1ccccc1 was read as EP2 antag 4.2, Thrombin inh -1.7, EP2 mod 34.9, FXIIa inh 1.1, FXIa inh -5.8 and KLK5 inh -10.0.
`COc1ccc(N2C(=O)CSC2c2cccc(OC)c2OC)cc1` (stereo unspecified) gave EP2 antag 4.6, Thrombin inh 42.3*, EP2 mod 9.8, FXIIa inh 16.8, FXIa inh 8.2 and KLK5 inh 39.1.
For CCOc1ccc(/C=c2\sc3nc(-c4ccco4)nn3c2=O)cc1OCC the results were EP2 antag 8.1, Thrombin inh 22.6, EP2 mod 75.1*, FXIIa inh 8.6, FXIa inh 2.6 and KLK5 inh 29.4.
Screening CCCCCCCc1nc2c(=O)n(C)c3ccccc3c2o1 returned EP2 antag 6.9, Thrombin inh -1.6, EP2 mod 69.7*, FXIIa inh 15.5, FXIa inh 0.5 and KLK5 inh -4.2.
`Nc1nnc2c(n1)CCCC2` gave EP2 antag 9.5, Thrombin inh -11.3, EP2 mod 13.2, FXIIa inh 11.9, FXIa inh -11.0 and KLK5 inh -11.8.
For Nc1nnc(-c2cccc([N+](=O)[O-])c2)o1 the results were EP2 antag 5.4, Thrombin inh -8.8, EP2 mod 5.2, FXIIa inh 1.8, FXIa inh -18.0 and KLK5 inh 50.9*.
For CCOc1ccc(-n2c(SCC(N)=O)nc3c([nH]c4ccccc43)c2=O)cc1 the results were EP2 antag 10.9, Thrombin inh 16.1, EP2 mod 46.4, FXIIa inh 8.1, FXIa inh 4.4 and KLK5 inh 43.9*.
For CCN1C/C(=C/c2cccc([N+](=O)[O-])c2)C(=O)/C(=C/c2cccc([N+](=O)[O-])c2)C1 the results were EP2 antag 46.0*, Thrombin inh 2.6, EP2 mod -56.1, FXIIa inh 11.8, FXIa inh 5.4 and KLK5 inh -11.2.
`COC(=O)[C@@H]1[C@H]2C[C@H]3c4[nH]c5ccccc5c4CCN3C[C@@H]2CC[C@@H]1O` gave EP2 antag 11.0 and EP2 mod -0.8.
`Cc1csc(NC(=O)C(CC(C)C)NS(=O)(=O)c2ccc3c(c2)oc(=O)n3C)n1` (stereo unspecified) gave EP2 antag 13.2, Thrombin inh 8.1, EP2 mod -17.5, FXIIa inh 106.9*, FXIa inh 6.7 and KLK5 inh 54.6*.
Screening O=C(/C=C/c1ccccc1)N1c2ccccc2Sc2ccc(C(F)(F)F)cc21 returned EP2 antag 11.8, Thrombin inh -10.5, EP2 mod 42.1, FXIIa inh 4.2, FXIa inh -7.3 and KLK5 inh 0.1.
`CCN(CC)C(=O)Cn1nc(-c2ccc(C)o2)cc(N)c1=O` gave EP2 antag 8.9 and EP2 mod -31.2.
CC1=NN(C(=O)COc2cc(C)ccc2C(C)C)C(O)(c2ccccc2)C1 (stereo unspecified) was read as EP2 antag 3.2, Thrombin inh -0.8, EP2 mod 60.6*, FXIIa inh 11.1, FXIa inh -0.2 and KLK5 inh 1.5.
For CCCCc1[nH]c(=O)c(C#N)c2c1CSC(C)(C)C2 the results were EP2 antag 5.9, Thrombin inh -8.4, EP2 mod 4.3, FXIIa inh 4.3, FXIa inh -3.2 and KLK5 inh -37.7.
For COc1ccc(-c2[nH]ncc2-c2ccc3c(c2)OCCO3)c(O)c1 the results were EP2 antag 8.7, Thrombin inh 100.7*, EP2 mod -53.7, FXIIa inh 8.5, FXIa inh 9.3 and KLK5 inh 49.3*.
Screening COc1ccc(S(=O)(=O)N(Cc2ccc(C)cc2)Cc2cc3ccc(OC)cc3[nH]c2=O)cc1 returned EP2 antag 12.6 and EP2 mod -34.0.
CCCNC(=O)c1cccc(Cn2cc(Br)c([N+](=O)[O-])n2)c1 was read as EP2 antag 6.2, Thrombin inh 11.4, EP2 mod 2.6, FXIIa inh 38.7, FXIa inh 8.5 and KLK5 inh 41.3*.
`O=C(NCCc1nc2ccccc2[nH]1)c1ccco1` gave EP2 antag 7.8, Thrombin inh 20.1, EP2 mod -28.0, FXIIa inh 14.5, FXIa inh 19.9 and KLK5 inh 52.0*.
For Fc1ccc(C2CC(c3ccco3)=Nc3ccccc3S2)cc1 (stereo unspecified) the results were EP2 antag 3.9, Thrombin inh 1.1, EP2 mod 62.3*, FXIIa inh 7.5, FXIa inh -2.1 and KLK5 inh -3.0.
Cc1ccc(N2CCCC2=O)cc1S(=O)(=O)NC1(c2ccc(F)cc2)CC1 was read as EP2 antag 7.2 and EP2 mod -18.9.
Screening C(=N\Nc1nc(-c2ccccn2)nc2ccccc12)/c1ccccc1 returned EP2 antag 11.4, Thrombin inh 3.2, EP2 mod 68.7*, FXIIa inh 7.3, FXIa inh 0.2 and KLK5 inh -24.2.
`CCn1c(COc2cccc(C)c2C)nnc1SCC(=O)NC1CCCC1` gave EP2 antag 4.1 and EP2 mod -20.7.
CCN(c1ccccc1)S(=O)(=O)c1ccc(F)cc1C was read as EP2 antag 10.5, Thrombin inh 7.9, EP2 mod 62.5*, FXIIa inh 21.8, FXIa inh 19.0 and KLK5 inh 3.0.
`O=C(NC1(c2ccc3c(c2)OCO3)CCCC1)c1ccc(OC2CSC2)cc1` gave EP2 mod -34.6.
Cc1ccc(S(=O)(=O)OC2CCN(C)CC2)cc1 was read as EP2 antag 56.2* and EP2 mod -1.1.
Screening Cc1nnc2nc(-c3ccccc3)nc(-c3ccccc3)n12 returned EP2 antag 5.9, Thrombin inh -1.9, EP2 mod 82.2*, FXIIa inh 10.8, FXIa inh 0.2 and KLK5 inh 0.9.
Cc1cccc(CN(Cc2cccnc2)C2CC(C)(C)NC(C)(C)C2)n1 was read as EP2 antag 12.1 and EP2 mod -1.1.
`Cc1ccnc(NC(=O)CCC(=O)N(CC(=O)NC(C)(C)C)c2ccc(C)cc2C)c1` gave EP2 antag 8.4 and EP2 mod -9.7.
COc1ccc2c(c1)OC1(CCN(CC(O)c3cc(C)sc3C)CC1)CC2O (stereo unspecified) was read as EP2 antag 9.2 and EP2 mod -38.2.
`O=C(Nc1nc2ccccc2o1)Nc1ccccc1Cl` gave EP2 antag 40.8* and EP2 mod -42.6.
